Target: Transthyretin (Homo sapiens) (UniProt P02766)
Experiment: Inhibition of transthyretin (unknown origin) aggregation at 2 mol equiv measured at 36 hrs by congo red assay relative to control
How it was run: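 TTR aggregation was induced at pH 4.5 with or without the test agent. Aggregation was scored by Congo red at its peak, 36 h. Thioflavin T was not usable because dissolved, filtered TTR gives high background fluorescence.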

SMILES: O=C(O)c1cc(-c2ccc(F)cc2F)ccc1O
- inhibition: > 90%

Reference: ChEMBL document CHEMBL2429806, “Designed Trpzip-3 β-Hairpin Inhibits Amyloid Formation in Two Different Amyloid Systems” (ACS Med Chem Lett, 2013)
